Data as given in ChEMBL document CHEMBL1126750, “Nonpeptide angiotensin II receptor antagonists. Synthesis and biological activity of benzimidazolecarboxylic acids” (J Med Chem, 1993).

Tests used:
[1] = molecular target: T1, Type-1 angiotensin II receptor (Bos taurus, UniProt P25104); assay: Inhibition of specific binding of [125 I ] Angiotensin-II (0.2 nM) to bovine adrenal cortex; assay type: tissue-based
T1 sequence (P25104 whole entry): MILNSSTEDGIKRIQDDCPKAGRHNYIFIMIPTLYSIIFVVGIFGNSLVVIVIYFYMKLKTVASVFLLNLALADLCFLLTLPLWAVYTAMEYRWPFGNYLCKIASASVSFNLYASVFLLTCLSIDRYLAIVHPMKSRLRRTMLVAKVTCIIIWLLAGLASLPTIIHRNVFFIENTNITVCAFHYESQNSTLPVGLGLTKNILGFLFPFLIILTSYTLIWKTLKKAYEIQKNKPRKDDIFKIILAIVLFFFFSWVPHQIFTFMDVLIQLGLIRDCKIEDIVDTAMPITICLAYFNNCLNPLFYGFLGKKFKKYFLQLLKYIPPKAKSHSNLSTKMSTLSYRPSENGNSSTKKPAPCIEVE

[2] = organism: Oryctolagus cuniculus; assay: Concentration required for inhibition of Angiotensin-II induced rabbit aorta strips contraction; assay type: functional
Summary of the method: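 Isolated rabbit aortic strips contracted with AII (10 nM); test compound inhibition measured from concentration-inhibition curves, n = 6-8; IC50 is the concentration halving the AII-induced contraction.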

[3] = tested on: Rattus norvegicus; assay: Percent inhibition of the Angiotensin-II (0.1micro g/kg, iv) induced pressor response after 7 hours of administration (10 mg/kg po) in rats; assay type: functional
Summary of the method: (§1)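 Conscious male Sprague-Dawley rats dosed orally with test compound; pressor response to AII challenge (0.1 µg/kg iv) measured at 3 and 7 h after dosing and expressed as percent inhibition. Duplicate experiments, with n = 3 for some compounds; variation in % inhibition under 30%.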

[4] = tested on: Rattus norvegicus; assay: Percent inhibition of the Angiotensin-II (0.1ug/kg, iv) induced pressor response after 3 hours of administration (10 mg/kg po) in rats; assay type: functional; summary of the method: as §1
[5] = molecular target: T2, Angiotensin II receptor (Rattus norvegicus) (UniProt P29089+P25095+P35351); assay: Percent inhibition of the Angiotensin-II (0.1ug/kg, iv) induced pressor response after 7 hours of administration (1 mg/kg po) in rats; assay type: functional, organism-based; summary of the method: as §1
[6] = molecular target: T2, Angiotensin II receptor (Rattus norvegicus); assay: Percent inhibition of the Angiotensin-II (0.1ug/kg, iv) induced pressor response after 3 hours of administration (1 mg/kg po) in rats; assay type: functional, organism-based; summary of the method: as §1
[7] = molecular target: T2, Angiotensin II receptor (Rattus norvegicus); assay: (§2) Percent inhibition of the Angiotensin-II (0.1micro g/kg, iv) induced pressor response after 7 hours of administration (3 mg/kg po) in rats; assay type: functional, organism-based; summary of the method: as §1
[8] = molecular target: T2, Angiotensin II receptor (Rattus norvegicus); assay: Percent inhibition of the Angiotensin-II (0.1ug/kg, iv) induced pressor response after 3 hours of administration (3 mg/kg po) in rats; assay type: functional, organism-based; summary of the method: as §1
[9] = tested on: Rattus norvegicus; assay: as §2; assay type: functional; summary of the method: as §1
[10] = tested on: Rattus norvegicus; assay: Percent inhibition of the Angiotensin-II (0.1ug/kg, iv) induced pressor response after 7 hours of administration (3 mg/kg po) in rats; assay type: functional; summary of the method: as §1

IC50 [1] [nM]	inhibition [5] [%]	inhibition [6] [%]	Compound	also measured
46			CCc1nc2cccc(C(=O)O)c2n1Cc1ccc(-c2ccccc2-c2nnn[nH]2)cc1	
> 1000			CC[S+]([O-])c1nc2cccc(C(=O)OC)c2n1Cc1ccc(-c2ccccc2-c2nn[nH]n2)cc1 (centres undefined)	
300			CCSCc1nc2cccc(C(=O)O)c2n1Cc1ccc(-c2ccccc2-c2nnn[nH]2)cc1	
62			CCNc1nc2cccc(C(=O)O)c2n1Cc1ccc(-c2ccccc2-c2nnn[nH]2)cc1	
930			CCOc1nc2ccc(C(=O)O)cc2n1Cc1ccc(-c2ccccc2-c2nn[nH]n2)cc1	IC50 [2]: 1.9 nM; Inhibition [3]: 34%; Inhibition [4]: 50%
	12	14	C=CCOc1nc2cccc(C(=O)OC)c2n1Cc1ccc(-c2ccccc2-c2nn[nH]n2)cc1	
	80	97	COc1nc2cccc(C(=O)O)c2n1Cc1ccc(-c2ccccc2-c2nn[nH]n2)cc1	
150	44	85	CSCc1nc2cccc(C(=O)O)c2n1Cc1ccc(-c2ccccc2-c2nn[nH]n2)cc1	
490			COC(=O)c1cccc2nc(OC)n(Cc3ccc(-c4ccccc4-c4nnn[nH]4)cc3)c12	
1000			CCCOc1nc2cccc(C(=O)OCC)c2n1Cc1ccc(-c2ccccc2-c2nnn[nH]2)cc1	
	90	100	CCOc1nc2cccc(C(=O)OC)c2n1Cc1ccc(-c2ccccc2-c2nn[nH]n2)cc1	inhibition [7]: 100%; inhibition [8]: 100%
	66	46	CCCNc1nc2cccc(C(=O)O)c2n1Cc1ccc(-c2ccccc2-c2nn[nH]n2)cc1	inhibition [7]: 72%; inhibition [8]: 73%
			CCOc1nc2c(C(=O)O)cccc2n1Cc1ccc(-c2ccccc2-c2nn[nH]n2)cc1	IC50 [2]: 131 nM; Inhibition [3]: 5%; Inhibition [4]: 22%
3200			CC(C)Cc1nc2cccc(C(=O)O)c2n1Cc1ccc(-c2ccccc2-c2nnn[nH]2)cc1	
170			CNc1nc2cccc(C(=O)O)c2n1Cc1ccc(-c2ccccc2-c2nnn[nH]2)cc1	
> 1000			CCCCOc1nc2cccc(C(=O)OC)c2n1Cc1ccc(-c2ccccc2-c2nnn[nH]2)cc1	
13000			CCOc1nc2cc(C(=O)O)ccc2n1Cc1ccc(-c2ccccc2-c2nn[nH]n2)cc1	IC50 [2]: 191 nM; Inhibition [3]: 4%; Inhibition [4]: 4%
	0	6	CCC(C)c1nc2cccc(C(=O)O)c2n1Cc1ccc(-c2ccccc2-c2nn[nH]n2)cc1 (centres undefined)	inhibition [7]: 18%; inhibition [8]: 15%
440			CCOCc1nc2cccc(C(=O)O)c2n1Cc1ccc(-c2ccccc2-c2nnn[nH]2)cc1	
> 1000			O=C(O)c1cccc2nc(N3CCCCC3)n(Cc3ccc(-c4ccccc4-c4nnn[nH]4)cc3)c12	

IC50 [1] [nM]	inhibition [5] [%]	inhibition [6] [%]	Compound	also measured
580	3	13	COCCc1nc2cccc(C(=O)O)c2n1Cc1ccc(-c2ccccc2-c2nn[nH]n2)cc1	
560			CCCCCc1nc2cccc(C(=O)O)c2n1Cc1ccc(-c2ccccc2-c2nnn[nH]2)cc1	
3900			CCC(C)c1nc2cccc(C(=O)O)c2n1Cc1ccc(-c2ccccc2-c2nnn[nH]2)cc1 (centres undefined)	
120			CSc1nc2cccc(C(=O)O)c2n1Cc1ccc(-c2ccccc2-c2nnn[nH]2)cc1	
	57	68	CCSCc1nc2cccc(C(=O)O)c2n1Cc1ccc(-c2ccccc2-c2nn[nH]n2)cc1	
> 1000			COC(=O)c1cccc2nc(OCC(F)(F)F)n(Cc3ccc(-c4ccccc4-c4nnn[nH]4)cc3)c12	
	9	36	COC(=O)c1cccc2nc(OCC(F)(F)F)n(Cc3ccc(-c4ccccc4-c4nn[nH]n4)cc3)c12	
150			CCCCc1nc(Cl)c(CO)n1Cc1ccc(-c2ccccc2-c2nn[nH]n2)cc1 [LOSARTAN POTASSIUM]	
66			CCOc1nc2cccc(C(=O)OC)c2n1Cc1ccc(-c2ccccc2-c2nnn[nH]2)cc1	
			Cc1nc2cccc(C(=O)O)c2n1Cc1ccc(-c2ccccc2-c2nn[nH]n2)cc1	inhibition [8]: 50%; Inhibition [9]: 51%
620	10	10	CSCCc1nc2cccc(C(=O)O)c2n1Cc1ccc(-c2ccccc2-c2nn[nH]n2)cc1	
650			CCCCNc1nc2cccc(C(=O)O)c2n1Cc1ccc(-c2ccccc2-c2nnn[nH]2)cc1	
> 1000			CCN(C)c1nc2cccc(C(=O)O)c2n1Cc1ccc(-c2ccccc2-c2nnn[nH]2)cc1	
440			CCSc1nc2cccc(C(=O)OC)c2n1Cc1ccc(-c2ccccc2-c2nn[nH]n2)cc1	
	53	49	CCCCc1nc2cccc(C(=O)O)c2n1Cc1ccc(-c2ccccc2-c2nn[nH]n2)cc1	inhibition [8]: 80%; Inhibition [9]: 76%
550			CCCCc1nc2cccc(C(=O)O)c2n1Cc1ccc(-c2ccccc2-c2nnn[nH]2)cc1	
	81	100	CSc1nc2cccc(C(=O)O)c2n1Cc1ccc(-c2ccccc2-c2nn[nH]n2)cc1	inhibition [7]: 95%; inhibition [8]: 100%
580	7	28	O=C(O)c1cccc2nc(OCC(F)(F)F)n(Cc3ccc(-c4ccccc4-c4nn[nH]n4)cc3)c12	
39			CCCNc1nc2cccc(C(=O)O)c2n1Cc1ccc(-c2ccccc2-c2nnn[nH]2)cc1	
	34	21	CCCCc1nc(Cl)c(CO)n1Cc1ccc(-c2ccccc2-c2nnn[nH]2)cc1	inhibition [7]: 74%; inhibition [8]: 62%

IC50 [1] [nM]	inhibition [5] [%]	inhibition [6] [%]	Compound	also measured
	100	100	CCCSc1nc2cccc(C(=O)O)c2n1Cc1ccc(-c2ccccc2-c2nn[nH]n2)cc1	inhibition [7]: 76%; inhibition [8]: 88%
250	33	47	COCc1nc2cccc(C(=O)O)c2n1Cc1ccc(-c2ccccc2-c2nn[nH]n2)cc1	
190			Cc1nc2cccc(C(=O)O)c2n1Cc1ccc(-c2ccccc2-c2nnn[nH]2)cc1	
190	44	26	CCOc1nc2cccc(C(=O)O)c2n1Cc1ccc(-c2ccccc2C(=O)O)cc1	inhibition [7]: 49%; inhibition [8]: 37%
	90	87	CCSc1nc2cccc(C(=O)O)c2n1Cc1ccc(-c2ccccc2-c2nn[nH]n2)cc1	inhibition [7]: 97%; inhibition [8]: 99%
84	88	80	O=C(O)c1cccc2nc(C3CC3)n(Cc3ccc(-c4ccccc4-c4nn[nH]n4)cc3)c12	inhibition [7]: 96%; inhibition [8]: 92%
170	69	83	CCCc1nc2cccc(C(=O)O)c2n1Cc1ccc(-c2ccccc2-c2nn[nH]n2)cc1	inhibition [7]: 91%; inhibition [8]: 90%
	29	63	CCOCc1nc2cccc(C(=O)O)c2n1Cc1ccc(-c2ccccc2-c2nn[nH]n2)cc1	
	13	-9	CC(C)Cc1nc2cccc(C(=O)O)c2n1Cc1ccc(-c2ccccc2-c2nn[nH]n2)cc1	inhibition [7]: 29%; inhibition [8]: 29%
	83	87	CCCOc1nc2cccc(C(=O)O)c2n1Cc1ccc(-c2ccccc2-c2nn[nH]n2)cc1	inhibition [7]: 100%; inhibition [8]: 100%
82			CC(C)c1nc2cccc(C(=O)O)c2n1Cc1ccc(-c2ccccc2-c2nnn[nH]2)cc1	
32			COc1nc2cccc(C(=O)O)c2n1Cc1ccc(-c2ccccc2-c2nnn[nH]2)cc1	
120			CCCSc1nc2cccc(C(=O)O)c2n1Cc1ccc(-c2ccccc2-c2nnn[nH]2)cc1	
> 1000			O=C(O)c1cccc2nc(N3CCOCC3)n(Cc3ccc(-c4ccccc4-c4nnn[nH]4)cc3)c12	
	89	94	COC(=O)c1cccc2nc(OC)n(Cc3ccc(-c4ccccc4-c4nn[nH]n4)cc3)c12	
190			CCCOc1nc2cccc(C(=O)O)c2n1Cc1ccc(-c2ccccc2-c2nnn[nH]2)cc1	
850			C=CCOc1nc2cccc(C(=O)OC)c2n1Cc1ccc(-c2ccccc2-c2nnn[nH]2)cc1	
			CCCOc1nc2cccc(C(=O)OCC)c2n1Cc1ccc(-c2ccccc2-c2nn[nH]n2)cc1	inhibition [8]: 66%; Inhibition [10]: 93%
			CC(C)c1nc2cccc(C(=O)O)c2n1Cc1ccc(-c2ccccc2-c2nn[nH]n2)cc1	inhibition [7]: 38%; inhibition [8]: 61%
170			CCSc1nc2cccc(C(=O)O)c2n1Cc1ccc(-c2ccccc2-c2nnn[nH]2)cc1	
